Results on 30 compounds are retold here after PubChem BioAssay AID652000 (Sanford-Burnham Center for Chemical Genomics, 2013).

Out of some 2,400 compounds screened, fewer than 10 were called active. Only a sample is shown. Values without a mark were called inactive.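 The calls were made as follows: active = activation of at least 50%; inactive = the rest.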

Sequence of G-protein coupled receptor 183 (Homo sapiens) (P32249 whole entry, looked up): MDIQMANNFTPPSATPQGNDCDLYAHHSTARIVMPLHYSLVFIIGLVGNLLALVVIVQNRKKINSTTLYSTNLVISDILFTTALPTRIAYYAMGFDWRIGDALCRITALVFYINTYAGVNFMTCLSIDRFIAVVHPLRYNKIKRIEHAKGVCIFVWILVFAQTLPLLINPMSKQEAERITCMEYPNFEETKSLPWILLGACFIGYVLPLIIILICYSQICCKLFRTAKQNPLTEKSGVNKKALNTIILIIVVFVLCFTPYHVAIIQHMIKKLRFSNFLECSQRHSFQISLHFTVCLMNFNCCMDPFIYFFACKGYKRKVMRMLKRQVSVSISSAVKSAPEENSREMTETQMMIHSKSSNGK

In this assay the target is G-protein coupled receptor 183 (Homo sapiens) (UniProt P32249). As to the kind of experiment: EBI2 receptor activation without oxysterol – cell-based, single concentration, agonist mode, luminescence, counter-screen for EBI2 antagonist project, confirmation (AID 652000). The conditions noted are these: EBI2-expressing cells, 60 min, at 5 µM, active compounds read high, 0% vehicle, 100% 7α,25-dihydroxycholesterol control. The procedure, abridged: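 Material: beta-arrestin reporter cell line | Probe or stimulus: Test wells without oxysterol | Compound: Single concentration, 2.5 nL of 10 mM stock | Times: Overnight seeding and 60-min compound at 37°C, 60-min detection at 25°C | Signal: Luminescence after adding detection reagent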
On to `O=C(NCCNc1ccc([N+](=O)[O-])cc1)c1cccc2c(Br)cccc12`, for which the activation was 0.12%.
As for `COc1ccccc1N1CCN(C(=O)c2cc(-c3ccc(Br)cc3)on2)CC1`, the figure is 1.43%.
For `Cc1cccc(C)c1-n1nnnc1C(CCc1ccccc1)N1CCN(C/C=C/c2ccccc2)CC1` (stereo not given), the activation is -1.39%.
As for `O=C(CCc1ccccc1)NNC(=O)COc1ccc(Cl)cc1`, the figure is 0.21%.
Consider `COc1ccc(-c2nc(N)ncc2-c2ccc(Cl)cc2)c(O)c1`, for which the activation is 1.03%.
As for `COc1cc(/C=C(\C#N)C(=O)Nc2ccc3ccccc3c2)c([N+](=O)[O-])cc1OC`, the activation is -0.75%.
For the compound `O=C(COc1ccc(Cl)cc1)N1CCN(S(=O)(=O)c2ccc(Cl)cc2)CC1`, the activation was 1.62%.
Consider `O=C(c1ccc(-n2cnnn2)cc1)N1CCN(C(c2ccccc2)c2ccccc2)CC1`, for which the activation is 1.53%.
As for `Cc1cc(OCCOc2cccc3cccnc23)c(C)cc1Cl`, the figure is 1.3%; as for `COc1ccc(C(C(=O)NC2CCCCC2)N(C(=O)c2snc(C(N)=O)c2N)c2ccccc2OC)cc1` (stereo not given), 1.3%; as for `CCCCN=C1C([N+](=O)[O-])=CC=C2C1=NC1(CCCCC1)N2O`, -0.38%.
As for `c1ccc(C(c2ccccc2)N2CCN(Cc3nnnn3C3CCCCC3)CC2)cc1`, the figure is 0.25%; as for `COc1ccc(/C=N/N=C/c2c[nH]c(=O)c(C#N)c2Nc2ccccc2)cc1`, -1.52%; as for `COc1ccc(N(CC(=O)Nc2cc(OC)ccc2OC)S(=O)(=O)c2c(C)noc2C)cc1`, 1.12%.
As to `Cc1ccc(S(=O)(=O)NCCNC(C)c2ccc(Br)cc2)cc1` (stereo not given), the activation is 0.98%.
Consider `Cc1cccc(-n2c(O)c(C=Nc3ccccc3N)c(=O)[nH]c2=O)c1`, for which the activation was -2.25%.
With `O=C(/C=C/c1cccc([N+](=O)[O-])c1)N1CCN(Cc2ccccc2)CC1`, the activation was -0.29%.
As to `O=c1[nH]c(CN2CCN(S(=O)(=O)c3ccc4c(c3)OCCO4)CC2)nc2sc3c(c12)CCCC3`, the activation was -1.11%.
Regarding `O=C(NCCCc1ccccc1)C1CCC(=O)N(CCc2ccc(Cl)cc2)C1` (stereo not given), the activation was 1.57%.
As for `COc1ccc(C(=O)/C=C/c2ccc(OC3CSC3)cc2)cc1`, the figure is 2.89%; as for `CCOC(=O)C1CCN(C(=O)COc2cc(C)c(Br)c(C)c2)CC1`, 2.25%; as for `N#Cc1ccc(C2=CC(=O)C[C@H](c3ccc(Cl)cc3)C2)cc1`, 1.84%.
Turning to `COc1cccc(NC(=O)Cn2c3ccc(F)cc3c3nc4n(c(=O)c32)CCS4)c1`, the activation was 0.89%.
As for `COc1ccc2cc(C3=CC(=O)C[C@H](c4ccc5c(c4)OCO5)C3)ccc2c1`, the figure is -1.39%.
As for `CCC(c1nnc(SCC(=O)NNC(=O)c2ccccc2)n1Cc1ccccc1)N(C)C` (stereo not given), the figure is -1.34%.
Under `Cc1cc(C)c2c(=O)n3c(nc2c1)C(CC(C)C)NC(=O)c1cc2ccccc2cc1-3` (stereo not given) stands 0.75%; under `COc1ccc(OCC(=O)N2CCN(C(=O)c3cccs3)CC2)cc1`, 1.48%; under `CCN1CCN(C(=O)CSc2ccc(C)cc2)CC1`, 0.02%.
On to `Cc1ccc(OCC(=O)N2CCN(S(=O)(=O)c3ccc(Cl)s3)CC2)cc1C`, for which the activation is 1.84%.
Under `CCCCC(=O)N(C)c1c(CC)nc2c(OCc3ccc(Cl)cc3Cl)cccn12` stands -1.02%.
